Measured values as given in ChEMBL document CHEMBL1141657, “Synthesis, structure elucidation and identification of antitumoural properties of novel fused 1,2,4-triazine aryl derivatives” (Eur J Med Chem, 2008).

Assays:
[1] = Cytotoxicity against HSF cells assessed as cell viability at 1 uM after 24 hrs by MTT assay relative to control; type: cell-based; details: human, read-out: Activity
In short: (§1)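 Normal human skin fibroblasts (HSF, primary line) were exposed to DMSO-dissolved compound for 24 h. Viability was read by MTT tetrazolium reduction and expressed against untreated control set at 100%.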

Jurkat [2] = assay: Cytotoxicity against human Jurkat cells assessed as cell viability at 100 uM after 24 hrs by MTT assay relative to control; type: functional; details: read-out: Activity
In short: (§2)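 Jurkat T-cell leukaemia line grown in RPMI 1640 with 10% FBS, 2 mM L-glutamine and gentamycin at 37 °C, 5% CO2, kept in log phase. Compounds were dissolved in DMSO and applied for 24 h. Cells were washed in HEPES-buffered medium (pH 7.4) and given MTT at 0.5 mg/mL for 45 min at 37 °C. Formazan was dissolved in DMSO and read at 570 nm. Viability is % of control, from three independent measurements.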

[3] = Cytotoxicity against HSF cells assessed as cell viability at 100 uM after 24 hrs by MTT assay relative to control; type: cell-based; details: human, read-out: Activity; in short: as §1
[4] = Cytotoxicity against HSF cells assessed as cell viability at 50 uM after 24 hrs by MTT assay relative to control; type: cell-based; details: human, read-out: Activity; in short: as §1
Jurkat [5] = assay: Cytotoxicity against human Jurkat cells assessed as cell viability at 1 uM after 24 hrs by MTT assay relative to control; type: functional; details: read-out: Activity; in short: as §2
Jurkat [6] = assay: Cytotoxicity against human Jurkat cells assessed as cell viability at 50 uM after 24 hrs by MTT assay relative to control; type: functional; details: read-out: Activity; in short: as §2
Jurkat [7] = assay: Cytotoxicity against human Jurkat cells assessed as decrease in cell viability after 24 hrs by MTT assay; type: functional, cell-based
In short: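 Jurkat cells grown in RPMI 1640/10% FBS at 37 °C, 5% CO2, with 24 h exposure to DMSO-dissolved compound. Read-out was MTT reduction: 0.5 mg/mL in HEPES-buffered medium for 45 min, formazan in DMSO, absorbance at 570 nm. IC50 was taken from 24 h dose–survival curves.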

SiHa [8] = assay: Growth inhibition of human SiHa cells assessed as BrdU incorporation after 72 hrs by spectrophotometry; type: functional, cell-based
In short: (§3)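 Cancer cells were seeded at 10⁴ cells/mL, preincubated, then exposed for 72 h to DMSO-dissolved compound. Growth was read by BrdU labelling with ELISA spectrophotometry. IC50 was taken from 72 h dose–survival curves. Triplicates.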

T47D [9] = assay: Growth inhibition of human T47D cells assessed as BrdU incorporation after 72 hrs by spectrophotometry; type: functional, cell-based; in short: as §3
[10] = Growth inhibition of human LS180 cells assessed as BrdU incorporation after 72 hrs by spectrophotometry; type: functional, cell-based; details: LS180, 72 h; in short: as §3
Mus musculus = assay: Neurotoxicity in ip dosed Swiss albino mouse assessed as impair in motor coordination at 0.1 LD50 concentration by rotarod test; type: toxicity, organism-based; details: in vivo
In short: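 Male Albino Swiss mice (20-25 g), housed 8-10 per cage at 20 ± 1 °C on a 12/12 h light-dark cycle with food and water ad libitum. Randomized groups of 10. Compound given i.p. as a suspension in 3% Tween 80 at 10 mL kg^-1; controls received the same volume of vehicle. Tests run 8 a.m.-3 p.m.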

[11] = Growth inhibition of african green monkey Vero cells assessed as BrdU incorporation at 183.6 uM after 72 hrs by spectrophotometry; type: cell-based; details: chlorocebus sabaeus, read-out: GI
In short: (§4)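 Cells were seeded at 10⁴ cells/mL and preincubated. Compounds were dissolved in DMSO and added at two fixed concentrations, then incubated for 72 h. End-point was BrdU labelling with ELISA detection, read spectrophotometrically. Result is % growth inhibition versus untreated controls. Triplicates.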

[12] = Growth inhibition of HSF cells assessed as BrdU incorporation at 183.6 uM after 72 hrs by spectrophotometry; type: cell-based; details: human, read-out: GI; in short: as §4
SiHa [13] = assay: Growth inhibition of human SiHa cells assessed as BrdU incorporation at 36.7 uM after 72 hrs by spectrophotometry; type: functional; details: read-out: GI; in short: as §4
[14] = Growth inhibition of human LS180 cells assessed as BrdU incorporation at 36.7 uM after 72 hrs by spectrophotometry; type: functional; details: LS180, 72 h, read-out: GI; in short: as §4
[15] = Growth inhibition of HSF cells assessed as BrdU incorporation at 36.7 uM after 72 hrs by spectrophotometry; type: cell-based; details: human, read-out: GI; in short: as §4
T47D [16] = assay: Growth inhibition of human T47D cells assessed as BrdU incorporation at 183.6 uM after 72 hrs by spectrophotometry; type: functional; details: read-out: GI
In short: (§5)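 Each cell line was seeded at 10⁴ cells per mL and preincubated. Test agents were dissolved in DMSO, added at two examined concentrations (10 and 50 per mL by mass), and incubated for 72 h. The end-point was BrdU labeling and detection kit III read on an ELISA reader. Percent growth inhibition was calculated against untreated controls, in triplicate.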

SiHa [17] = assay: Growth inhibition of human SiHa cells assessed as BrdU incorporation at 183.6 uM after 72 hrs by spectrophotometry; type: functional; details: read-out: GI; in short: as §4
T47D [18] = assay: Growth inhibition of human T47D cells assessed as BrdU incorporation at 36.7 uM after 72 hrs by spectrophotometry; type: functional; details: read-out: GI; in short: as §5
Vero = assay: Growth inhibition of african green monkey Vero cells assessed as BrdU incorporation at 36.7 uM after 72 hrs by spectrophotometry; type: cell-based; details: chlorocebus sabaeus; in short: as §4
[19] = Growth inhibition of human LS180 cells assessed as BrdU incorporation at 183.6 uM after 72 hrs by spectrophotometry; type: functional; details: LS180, 72 h, read-out: GI; in short: as §4

Compound	viability at 24 h, 1 µM [1] [%]	viability at 100 µM (Jurkat [2]) [%]	viability at 24 h, 100 µM [3] [%]	viability at 24 h, 50 µM [4] [%]	viability at 1 µM (Jurkat [5]) [%]	viability at 50 µM (Jurkat [6]) [%]	IC50 (Jurkat [7]) [µM]	IC50 (SiHa [8]) [µM]	IC50 (T47D [9]) [µM]	IC50 [10] [µM]	Activity (Mus musculus)	also measured
CCOC(=O)c1nnc2n(c1=O)CCN2c1ccccc1	91.6	105	77.1	98.1	82	103	–	–	–	–	–	–
CCOC(=O)c1nnc2n(c1=O)CCN2c1ccc(OC)cc1	104	110	97	100	118	110	–	–	–	–	–	–
CCOC(=O)c1nnc2n(c1=O)CCN2c1ccc(Cl)c(Cl)c1	102	23	85	84	91	28	32.2	> 100	> 100	> 100	Non-toxic	–
NNC(=O)c1nnc2n(c1=O)CCN2c1ccccc1	82	33	82	83	89	82	85.5	> 100	> 100	> 100	Non-toxic	inhibition at 72 h, 183.6 µM [11]: 0%; inhibition at 72 h, 183.6 µM [12]: 20%; inhibition of growth at 36.7 µM (SiHa [13]): 0%; inhibition of growth at 36.7 µM [14]: 0%; inhibition at 72 h, 36.7 µM [15]: 16%; inhibition of growth at 183.6 µM (T47D [16]): 9%; inhibition of growth at 183.6 µM (SiHa [17]): 0%; inhibition of growth at 36.7 µM (T47D [18]): 4%; growth inhibition (GI) (Vero): 2%; inhibition of growth at 183.6 µM [19]: 15%
